We go through two sequences from article PMC3024510 (Cancer Immunology, Immunotherapy : CII, 2010).

The test system of assay [1] is PBLs from cancer patients. In words: IFN-γ ELISPOT assay, cancer patients. The class given is cell-based, human. The note with it: all cancer patients tested (BC, MM, RCC). In a few lines:
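Cells were monocyte-depleted, cryopreserved leukapheresis PBLs from end-stage breast cancer, MM and RCC patients. They were stimulated once with 20 µM peptide, given 40 U/ml IL-2 next day, and tested after 7–8 days. The overnight IFN-γ ELISPOT used 3 × 10^5 cells/well in duplicate ± 5 µM peptide, with 10^4 T2 cells per well. Responders: background-subtracted mean spots ±½ SD >25 per 10^5 cells.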

Assay [2] deals with HLA-A2. The assay is described as follows: HLA stabilization assay for peptide binding to HLA class I molecules. Also on record: species or system human. The following applies: mean value from two experiments; normalized to HIV (40 μM peptide).
For assay [3], the system named is T2 cells. The class given is cell-based, human. The following applies: 4 h 51Cr release; singlets. The method in brief: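 Effector: a clone from RCC-patient PBLs given repeated peptide-loaded autologous DC and PBL stimulations, limiting-dilution cloned, and kept on 120 U/ml IL-2. […] Supernatant 51Cr was gamma-counted.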
For assay [4], the system named is cancer cells. In words: cold target inhibition assay. The class given is cell-based. The following applies: unlabeled peptide-loaded T2 cells, inhibitor:target ratio 20:1; singlets. In a few lines:
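51Cr-labeled (1 h) cancer cell line targets, including an HLA-A2− breast cancer line, were co-cultured 4 h with the peptide-specific CTL clone. The clone came from RCC-patient PBLs and was maintained on 120 U/ml IL-2. Unlabeled peptide-loaded T2 cells were added at 20-fold excess over targets. Supernatant 51Cr was gamma-counted.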

Turning to ILIDWLVQV [CB204], the “cancer patients with spontaneous T-cell responses” value in assay [1] is on record as 73%. For the same sequence, the “HLA-A2 stabilization relative to HIV” value in assay [2] was “stabilizes HLA-A2 to a higher degree than HIV”. Further, the “lysis of peptide-loaded T2 cells by CB204-specific CTL clone” value in assay [3] is listed as “able to lyse T2 cells loaded with CB204”. Moreover, the “inhibition of cancer cell lysis by cold T2 target cells presenting the peptide” value in assay [4] is reported as “inhibited lysis of cancer cells”.
In the case of “ILKEPVHGV [HIV-1 pol476–484, reference compound]”, in assay [3], the “lysis of peptide-loaded T2 cells by CB204-specific CTL clone” value is given as “not T2 cells loaded with an irrelevant HIV peptide”.
